ChEMBL document CHEMBL1147076, “Antitumor activity of MLN8054, an orally active small-molecule inhibitor of Aurora A kinase” (Proc Natl Acad Sci U S A, 2007)

Assays:
PC-3 [1] = assay: Cell cycle arrest in human PC3 cells by accumulation at G2/M phase at 1 uM after 24 hrs by flow cytometry relative to control; type: functional
Procedure, shortened: (§1)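 DNA content profiles by flow cytometry of PC-3 prostate tumor cells exposed to drug diluted in DMSO for 24 or 48 h. Phase distribution was compared with DMSO-treated control cells.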

[2] = target: Mitogen-activated protein kinase 13 (Homo sapiens) (UniProt O15264); assay: Activity of human SAPK4 kinase at 1 uM
Procedure, shortened: (§2)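 Single-point screen in a 226-kinase panel run by an outside service. Test compound at 1 μM with ATP at 10 μM in every assay. Other assay conditions are not given.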

SK-OV-3 = assay: Antiproliferative activity against human SKOV3 cells after 96 hrs by BrdU cell proliferation ELISA; type: functional, cell-based; settings: SK-OV-3, 96 h
[3] = target: Ephrin type-A receptor 3 (Homo sapiens) (UniProt P29320); assay: Activity of human EphA3 kinase at 1 uM
[4] = target: Calcium/calmodulin-dependent protein kinase type II subunit gamma (Homo sapiens) (UniProt Q13555); assay: Activity of human CaMK2gamma kinase at 1 uM
Procedure, shortened: (§3)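 Single-point kinase profiling: each kinase in a 226-kinase panel tested with compound at 1 μM and ATP at 10 μM in every assay, run by an external screening service.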

[5] = target: cAMP-dependent protein kinase catalytic subunit PRKX (Homo sapiens) (UniProt P51817); assay: Activity of human PrKX kinase at 1 uM; procedure, shortened: as §2
[6] = target: G protein-coupled receptor kinase 6 (Homo sapiens) (UniProt P43250); assay: Activity of human GRK6 kinase at 1 uM
Chain of G protein-coupled receptor kinase 6 (Homo sapiens) (P43250 whole entry, looked up): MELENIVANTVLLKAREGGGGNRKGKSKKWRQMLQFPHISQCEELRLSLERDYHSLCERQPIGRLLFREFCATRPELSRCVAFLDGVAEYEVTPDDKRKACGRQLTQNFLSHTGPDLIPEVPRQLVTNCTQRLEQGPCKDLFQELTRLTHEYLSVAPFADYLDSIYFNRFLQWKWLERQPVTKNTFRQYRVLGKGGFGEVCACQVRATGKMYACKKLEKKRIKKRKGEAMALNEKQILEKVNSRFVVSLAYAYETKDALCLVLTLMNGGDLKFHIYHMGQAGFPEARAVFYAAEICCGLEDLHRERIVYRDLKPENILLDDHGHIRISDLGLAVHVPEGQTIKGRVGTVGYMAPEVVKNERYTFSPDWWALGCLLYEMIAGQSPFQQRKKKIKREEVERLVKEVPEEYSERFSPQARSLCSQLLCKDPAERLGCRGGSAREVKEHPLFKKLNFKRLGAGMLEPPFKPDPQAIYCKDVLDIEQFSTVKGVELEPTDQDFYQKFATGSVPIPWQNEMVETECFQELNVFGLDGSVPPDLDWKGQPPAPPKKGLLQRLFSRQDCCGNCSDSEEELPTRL

[7] = target: Tyrosine-protein kinase Yes (Homo sapiens) (UniProt P07947); assay: Inhibition of Yes kinase at 1 uM
Procedure, shortened: (§4)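 Single-point screen within a 226-kinase panel, with compound at 1 μM and ATP at 10 μM in all assays.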

[8] = target: Tyrosine-protein kinase Fes/Fps (Homo sapiens) (UniProt P07332); assay: Activity of human Fes kinase at 1 uM; procedure, shortened: as §3
Homo sapiens = species on record: Homo sapiens; assay: Activity of human CK2 kinase at 1 uM
[9] = target: Ephrin type-A receptor 1 (Homo sapiens) (UniProt P21709); assay: Inhibition of EphA1 kinase at 1 uM; procedure, shortened: as §4
[10] = target: Activin receptor type-1B (Homo sapiens) (UniProt P36896); assay: Activity of human ALK4 kinase at 1 uM
[11] = target: Mitogen-activated protein kinase 10 (Homo sapiens) (UniProt P53779); assay: Activity of human JNK3 kinase at 1 uM; procedure, shortened: as §3
[12] = target: SRSF protein kinase 2 (Homo sapiens) (UniProt P78362); assay: Activity of human SRPK2 kinase at 1 uM; procedure, shortened: as §2
[13] = target: Serine/threonine-protein kinase PAK 5 (Homo sapiens) (UniProt Q9P286); assay: Activity of human PAK5 kinase at 1 uM; procedure, shortened: as §2
[14] = target: CDK3/Cyclin E (Homo sapiens) (UniProt P24864+Q00526); assay: Activity of human CDK3/cyclin E kinase at 1 uM; type: protein-complex assay; procedure, shortened: as §3
Chain of CDK3/Cyclin E (Homo sapiens) (P24864 whole entry, looked up): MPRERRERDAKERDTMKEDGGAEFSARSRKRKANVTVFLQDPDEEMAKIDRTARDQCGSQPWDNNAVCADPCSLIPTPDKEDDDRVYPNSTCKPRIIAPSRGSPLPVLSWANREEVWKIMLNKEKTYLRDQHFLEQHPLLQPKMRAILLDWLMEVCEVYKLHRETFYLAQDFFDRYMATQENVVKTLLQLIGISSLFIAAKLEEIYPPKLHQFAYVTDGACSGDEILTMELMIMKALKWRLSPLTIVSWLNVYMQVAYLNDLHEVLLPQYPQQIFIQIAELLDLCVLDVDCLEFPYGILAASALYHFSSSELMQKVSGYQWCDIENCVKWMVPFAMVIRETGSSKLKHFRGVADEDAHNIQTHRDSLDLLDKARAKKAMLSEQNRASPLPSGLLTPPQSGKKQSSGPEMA
Chain of CDK3/Cyclin E (Homo sapiens) (Q00526 whole entry, looked up): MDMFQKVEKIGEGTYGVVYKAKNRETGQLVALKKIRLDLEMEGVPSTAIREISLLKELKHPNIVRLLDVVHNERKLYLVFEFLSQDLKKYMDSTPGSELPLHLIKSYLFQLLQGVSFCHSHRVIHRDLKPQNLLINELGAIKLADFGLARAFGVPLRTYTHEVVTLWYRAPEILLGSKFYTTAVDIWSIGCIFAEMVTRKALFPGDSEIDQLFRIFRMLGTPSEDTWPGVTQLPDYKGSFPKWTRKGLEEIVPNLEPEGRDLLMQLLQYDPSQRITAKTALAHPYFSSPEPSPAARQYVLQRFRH

[15] = target: Misshapen-like kinase 1 (Homo sapiens) (UniProt Q8N4C8); assay: Activity of human MINK kinase at 1 uM
[16] = target: Proto-oncogene tyrosine-protein kinase ROS (Homo sapiens) (UniProt P08922); assay: Activity of human Ros kinase at 1 uM; procedure, shortened: as §2
Chain of Proto-oncogene tyrosine-protein kinase ROS (Homo sapiens) (P08922 whole entry): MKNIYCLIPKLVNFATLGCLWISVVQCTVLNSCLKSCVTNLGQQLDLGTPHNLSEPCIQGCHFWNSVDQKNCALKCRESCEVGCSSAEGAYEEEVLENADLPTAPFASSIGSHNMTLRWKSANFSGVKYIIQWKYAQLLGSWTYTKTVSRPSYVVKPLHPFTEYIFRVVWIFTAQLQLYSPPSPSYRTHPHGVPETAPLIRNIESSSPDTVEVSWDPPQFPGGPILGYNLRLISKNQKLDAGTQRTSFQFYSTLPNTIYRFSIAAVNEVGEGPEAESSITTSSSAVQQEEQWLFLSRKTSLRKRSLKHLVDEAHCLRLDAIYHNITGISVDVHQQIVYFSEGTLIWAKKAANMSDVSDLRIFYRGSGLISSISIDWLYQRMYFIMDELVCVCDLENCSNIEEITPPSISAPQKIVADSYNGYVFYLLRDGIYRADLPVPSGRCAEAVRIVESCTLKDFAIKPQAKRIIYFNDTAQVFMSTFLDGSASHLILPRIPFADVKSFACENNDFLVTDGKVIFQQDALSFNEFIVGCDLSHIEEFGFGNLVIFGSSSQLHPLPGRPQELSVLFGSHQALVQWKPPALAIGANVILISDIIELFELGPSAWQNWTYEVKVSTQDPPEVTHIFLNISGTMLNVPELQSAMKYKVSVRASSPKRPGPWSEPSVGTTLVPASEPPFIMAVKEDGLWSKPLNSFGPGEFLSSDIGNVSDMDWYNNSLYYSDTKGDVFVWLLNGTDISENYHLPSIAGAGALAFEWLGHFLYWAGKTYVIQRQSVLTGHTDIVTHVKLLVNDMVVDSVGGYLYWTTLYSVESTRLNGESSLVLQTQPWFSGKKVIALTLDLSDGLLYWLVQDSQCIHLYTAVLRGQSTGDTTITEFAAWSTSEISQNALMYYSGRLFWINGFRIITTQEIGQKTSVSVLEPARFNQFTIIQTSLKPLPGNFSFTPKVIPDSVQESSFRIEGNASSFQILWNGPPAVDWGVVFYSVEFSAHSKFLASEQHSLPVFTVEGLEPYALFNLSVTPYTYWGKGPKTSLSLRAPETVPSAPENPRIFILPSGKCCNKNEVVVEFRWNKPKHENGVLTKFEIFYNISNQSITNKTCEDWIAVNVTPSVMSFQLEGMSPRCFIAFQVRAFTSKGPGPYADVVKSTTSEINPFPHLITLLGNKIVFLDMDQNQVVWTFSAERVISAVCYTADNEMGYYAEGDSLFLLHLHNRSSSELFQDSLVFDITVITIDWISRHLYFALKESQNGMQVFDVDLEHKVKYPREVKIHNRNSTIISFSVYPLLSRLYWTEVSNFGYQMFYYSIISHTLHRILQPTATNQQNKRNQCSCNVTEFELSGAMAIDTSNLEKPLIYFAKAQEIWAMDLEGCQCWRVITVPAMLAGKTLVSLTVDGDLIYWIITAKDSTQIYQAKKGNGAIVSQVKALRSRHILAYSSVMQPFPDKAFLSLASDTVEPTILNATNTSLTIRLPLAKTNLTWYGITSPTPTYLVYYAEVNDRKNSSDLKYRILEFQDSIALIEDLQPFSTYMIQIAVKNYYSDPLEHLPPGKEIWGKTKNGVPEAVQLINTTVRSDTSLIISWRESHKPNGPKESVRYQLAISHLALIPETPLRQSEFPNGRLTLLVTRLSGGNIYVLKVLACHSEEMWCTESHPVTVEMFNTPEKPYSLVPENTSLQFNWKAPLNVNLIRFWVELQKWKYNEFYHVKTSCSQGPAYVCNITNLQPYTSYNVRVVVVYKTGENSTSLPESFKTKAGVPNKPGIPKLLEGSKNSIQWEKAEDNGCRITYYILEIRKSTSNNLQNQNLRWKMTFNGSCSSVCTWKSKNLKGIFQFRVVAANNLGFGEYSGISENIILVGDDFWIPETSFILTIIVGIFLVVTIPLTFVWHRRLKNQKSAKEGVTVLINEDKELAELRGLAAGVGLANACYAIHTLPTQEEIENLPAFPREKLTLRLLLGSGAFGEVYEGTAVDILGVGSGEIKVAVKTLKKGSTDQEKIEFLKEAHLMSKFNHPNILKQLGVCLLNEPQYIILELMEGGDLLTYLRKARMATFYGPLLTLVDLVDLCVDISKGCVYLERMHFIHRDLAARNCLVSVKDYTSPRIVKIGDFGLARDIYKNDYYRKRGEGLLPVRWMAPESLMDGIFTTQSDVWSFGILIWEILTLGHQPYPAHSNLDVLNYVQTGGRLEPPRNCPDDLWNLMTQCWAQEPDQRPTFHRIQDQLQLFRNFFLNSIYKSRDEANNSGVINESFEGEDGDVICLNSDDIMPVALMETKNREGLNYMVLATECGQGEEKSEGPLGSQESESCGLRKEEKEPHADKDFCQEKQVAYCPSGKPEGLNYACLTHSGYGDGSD

[17] = target: Vascular endothelial growth factor receptor 3 (Homo sapiens) (UniProt P35916); assay: Activity of human Flt4 kinase at 1 uM; procedure, shortened: as §3
Chain of Vascular endothelial growth factor receptor 3 (Homo sapiens) (P35916 whole entry): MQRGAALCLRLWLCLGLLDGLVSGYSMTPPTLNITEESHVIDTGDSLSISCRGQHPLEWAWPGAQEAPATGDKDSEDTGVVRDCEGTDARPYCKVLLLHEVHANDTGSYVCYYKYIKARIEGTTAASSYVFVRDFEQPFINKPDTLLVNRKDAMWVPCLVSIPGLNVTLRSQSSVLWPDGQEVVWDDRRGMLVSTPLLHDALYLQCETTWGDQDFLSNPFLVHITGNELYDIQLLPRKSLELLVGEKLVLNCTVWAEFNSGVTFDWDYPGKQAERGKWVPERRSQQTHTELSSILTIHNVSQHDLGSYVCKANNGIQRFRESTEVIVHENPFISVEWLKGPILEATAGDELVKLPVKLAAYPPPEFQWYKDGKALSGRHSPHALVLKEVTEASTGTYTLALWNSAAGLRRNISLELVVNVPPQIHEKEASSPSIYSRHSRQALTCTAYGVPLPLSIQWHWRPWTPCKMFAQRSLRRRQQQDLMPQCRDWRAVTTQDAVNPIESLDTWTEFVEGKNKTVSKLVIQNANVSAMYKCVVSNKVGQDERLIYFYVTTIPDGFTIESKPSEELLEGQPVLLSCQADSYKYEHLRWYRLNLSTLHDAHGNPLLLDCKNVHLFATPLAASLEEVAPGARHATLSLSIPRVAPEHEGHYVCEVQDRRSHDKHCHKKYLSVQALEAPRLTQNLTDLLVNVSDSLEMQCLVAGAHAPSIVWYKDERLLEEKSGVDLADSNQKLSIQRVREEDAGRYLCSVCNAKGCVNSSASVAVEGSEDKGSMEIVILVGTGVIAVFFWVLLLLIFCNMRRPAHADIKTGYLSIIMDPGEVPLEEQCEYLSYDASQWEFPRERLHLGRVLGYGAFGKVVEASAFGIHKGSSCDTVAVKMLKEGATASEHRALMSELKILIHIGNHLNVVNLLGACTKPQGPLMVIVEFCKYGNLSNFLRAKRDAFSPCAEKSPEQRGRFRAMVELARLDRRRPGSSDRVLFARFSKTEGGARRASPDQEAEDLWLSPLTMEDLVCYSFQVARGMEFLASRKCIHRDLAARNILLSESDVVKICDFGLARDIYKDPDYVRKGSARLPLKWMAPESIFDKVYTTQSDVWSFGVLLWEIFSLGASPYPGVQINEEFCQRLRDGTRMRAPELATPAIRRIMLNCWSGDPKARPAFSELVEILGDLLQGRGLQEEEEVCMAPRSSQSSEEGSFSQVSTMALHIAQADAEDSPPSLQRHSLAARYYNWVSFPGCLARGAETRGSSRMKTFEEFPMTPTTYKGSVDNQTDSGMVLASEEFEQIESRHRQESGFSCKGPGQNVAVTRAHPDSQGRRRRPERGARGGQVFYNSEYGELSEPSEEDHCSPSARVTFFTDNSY

[18] = target: Fibroblast growth factor receptor 4 (Homo sapiens) (UniProt P22455); assay: Activity of human FGFR4 kinase at 1 uM
[19] = target: Protein kinase C eta type (Homo sapiens) (UniProt P24723); assay: Activity of human PKCeta kinase at 1 uM; procedure, shortened: as §2
PC-3 [20] = assay: Cell cycle arrest in human PC3 cells by accumulation at G2/M phase at 4 uM after 24 hrs by flow cytometry relative to control; type: functional; procedure, shortened: as §1

O=C(O)c1ccc(Nc2ncc3c(n2)-c2ccc(Cl)cc2C(c2c(F)cccc2F)=NC3)cc1 [MLN-8054]
Activity (PC-3 [1]): 45.4%
Activity [2]: 87%
IC50 (SK-OV-3): 530 nM
Activity [3]: 88%
Activity [4]: 112%
Activity [5]: 99%
Activity [6]: 110%
inhibition [7]: 80%
Activity [8]: 133%
Activity (Homo sapiens): 108%
inhibition [9]: 71%
Activity [10]: 115%
Activity [11]: 125%
Activity [12]: 87%
Activity [13]: 100%
Activity [14]: 105%
Activity [15]: 104%
Activity [16]: 88%
Activity [17]: 6%
Activity [18]: 115%
Activity [19]: 120%
Activity (PC-3 [20]): 58.8%
